Tests used:
Assay type in all cases: functional
Details in all cases: read-out: GI
HL-60 = assay: Antitumor activity against human HL-60 cells assessed as growth inhibition at 10 uM relative to control
In short: (§1)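 After drug addition, plates were incubated 48 h at 37 °C under 5% CO2. Adherent cells were fixed with cold TCA (10% final, 60 min, 4 °C) and suspension cells with 16% final TCA. Staining used 0.4% SRB in 1% acetic acid, solubilized in 10 mM trizma, read at A515. Percent growth was calculated from time-zero, control and treated absorbances.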

K562 = assay: Antitumor activity against human K562 cells assessed as growth inhibition at 10 uM relative to control; in short: as §1
MOLT-4 = assay: Antitumor activity against human MOLT-4 cells assessed as growth inhibition at 10 uM relative to control; in short: as §1
SR = assay: Antitumor activity against human SR cells assessed as growth inhibition at 10 uM relative to control
In short: (§2)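 Drug exposure 48 h at 37 °C, 5% CO2. Adherent cells fixed with cold TCA (10% final), suspension cells with TCA (16% final). Stained with 0.4% SRB in 1% acetic acid, dissolved in 10 mM Tris, A515. Growth relative to time-zero and untreated control.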

A549 = assay: Antitumor activity against human A549 cells assessed as growth inhibition at 10 uM relative to control; in short: as §1
EKVX = assay: Antitumor activity against human EKVX cells assessed as growth inhibition at 10 uM relative to control; in short: as §1
HOP-62 = assay: Antitumor activity against human HOP-62 cells assessed as growth inhibition at 10 uM relative to control; in short: as §1
HOP-92 = assay: Antitumor activity against human HOP-92 cells assessed as growth inhibition at 10 uM relative to control; in short: as §1
NCI-H226 = assay: Antitumor activity against human NCI-H226 cells assessed as growth inhibition at 10 uM relative to control; in short: as §1
NCI-H23 = assay: Antitumor activity against human NCI-H23 cells assessed as growth inhibition at 10 uM relative to control; in short: as §1
NCI-H322M = assay: Antitumor activity against human NCI-H322M cells assessed as growth inhibition at 10 uM relative to control; in short: as §1
NCI-H522 = assay: Antitumor activity against human NCI-H522 cells assessed as growth inhibition at 10 uM relative to control; in short: as §1
COLO 205 = assay: Antitumor activity against human COLO 205 cells assessed as growth inhibition at 10 uM relative to control; in short: as §1
HCC 2998 = assay: Antitumor activity against human HCC 2998 cells assessed as growth inhibition at 10 uM relative to control; in short: as §1
HCT-116 = assay: Antitumor activity against human HCT-116 cells assessed as growth inhibition at 10 uM relative to control; in short: as §1
HCT-15 = assay: Antitumor activity against human HCT-15 cells assessed as growth inhibition at 10 uM relative to control; in short: as §1
SF-268 = assay: Antitumor activity against human SF-268 cells assessed as growth inhibition at 10 uM relative to control; in short: as §1
SF-295 = assay: Antitumor activity against human SF-295 cells assessed as growth inhibition at 10 uM relative to control; in short: as §1
SF-539 = assay: Antitumor activity against human SF-539 cells assessed as growth inhibition at 10 uM relative to control; in short: as §1
SNB-19 = assay: Antitumor activity against human SNB-19 cells assessed as growth inhibition at 10 uM relative to control; in short: as §2
SNB-75 = assay: Antitumor activity against human SNB-75 cells assessed as growth inhibition at 10 uM relative to control; in short: as §2
U-251 = assay: Antitumor activity against human U-251 cells assessed as growth inhibition at 10 uM relative to control; in short: as §2
LOX IMVI = assay: Antitumor activity against human LOX IMVI cells assessed as growth inhibition at 10 uM relative to control; in short: as §1
M14 = assay: Antitumor activity against human M14 cells assessed as growth inhibition at 10 uM relative to control; in short: as §1
MDA-MB-435 = assay: Antitumor activity against human MDA-MB-435 cells assessed as growth inhibition at 10 uM relative to control; in short: as §1
SK-MEL-2 = assay: Antitumor activity against human SK-MEL-2 cells assessed as growth inhibition at 10 uM relative to control; in short: as §1
SK-MEL-5 = assay: Antitumor activity against human SK-MEL-5 cells assessed as growth inhibition at 10 uM relative to control; in short: as §2
UACC-257 = assay: Antitumor activity against human UACC-257 cells assessed as growth inhibition at 10 uM relative to control; in short: as §2
IGROV-1 = assay: Antitumor activity against human IGROV-1 cells assessed as growth inhibition at 10 uM relative to control; in short: as §1
OVCAR-3 = assay: Antitumor activity against human OVCAR-3 cells assessed as growth inhibition at 10 uM relative to control; in short: as §1
OVCAR-4 = assay: Antitumor activity against human OVCAR-4 cells assessed as growth inhibition at 10 uM relative to control; in short: as §1
OVCAR-5 = assay: Antitumor activity against human OVCAR-5 cells assessed as growth inhibition at 10 uM relative to control; in short: as §1
OVCAR-8 = assay: Antitumor activity against human OVCAR-8 cells assessed as growth inhibition at 10 uM relative to control; in short: as §1
SK-OV-3 = assay: Antitumor activity against human SK-OV-3 cells assessed as growth inhibition at 10 uM relative to control; in short: as §2
786-0 = assay: Antitumor activity against human 786-0 cells assessed as growth inhibition at 10 uM relative to control; in short: as §1
A498 = assay: Antitumor activity against human A498 cells assessed as growth inhibition at 10 uM relative to control; in short: as §1
CAKI-1 = assay: Antitumor activity against human CAKI-1 cells assessed as growth inhibition at 10 uM relative to control; in short: as §1
RXF 393 = assay: Antitumor activity against human RXF 393 cells assessed as growth inhibition at 10 uM relative to control; in short: as §1
TK-10 = assay: Antitumor activity against human TK-10 cells assessed as growth inhibition at 10 uM relative to control; in short: as §2
UO-31 = assay: Antitumor activity against human UO-31 cells assessed as growth inhibition at 10 uM relative to control; in short: as §2
PC-3 = assay: Antitumor activity against human PC-3 cells assessed as growth inhibition at 10 uM relative to control; in short: as §1
DU-145 = assay: Antitumor activity against human DU-145 cells assessed as growth inhibition at 10 uM relative to control; in short: as §1
MCF7 = assay: Antitumor activity against human MCF7 cells assessed as growth inhibition at 10 uM relative to control; in short: as §1
MDA-MB-231 = assay: Antitumor activity against human MDA-MB-231 cells assessed as growth inhibition at 10 uM relative to control; in short: as §1
Hs-578T = assay: Antitumor activity against human Hs-578T cells assessed as growth inhibition at 10 uM relative to control; in short: as §1
BT-549 = assay: Antitumor activity against human BT-549 cells assessed as growth inhibition at 10 uM relative to control; in short: as §1

`N#Cc1c(-c2ccc(Cl)cc2)nc(N/N=C2/C(=O)Nc3ccc(Br)cc32)nc1N1CCOCC1` was tested, and the inhibition of growth at 10 µM (HL-60) was < 1%, the inhibition of growth at 10 µM (K562) was < 1% and the inhibition of growth at 10 µM (MOLT-4) was < 1%. The inhibition of growth at 10 µM (SR) was < 1%, the inhibition of growth at 10 µM (A549) was < 1% and the inhibition of growth at 10 µM (EKVX) was < 1%. The inhibition of growth at 10 µM (HOP-62) was < 1%, the inhibition of growth at 10 µM (HOP-92) was < 1% and the inhibition of growth at 10 µM (NCI-H226) was < 1%. For the same molecule, the inhibition of growth at 10 µM (NCI-H23) was 11.9%, the inhibition of growth at 10 µM (NCI-H322M) was < 1% and the inhibition of growth at 10 µM (NCI-H522) was < 1%. For the same molecule, the inhibition of growth at 10 µM (COLO 205) was 1%, the inhibition of growth at 10 µM (HCC 2998) was < 1% and the inhibition of growth at 10 µM (HCT-116) was 16.8%. For the same molecule, the inhibition of growth at 10 µM (HCT-15) was 1%, the inhibition of growth at 10 µM (SF-268) was < 1% and the inhibition of growth at 10 µM (SF-295) was < 1%. The inhibition of growth at 10 µM (SF-539) was < 1%, the inhibition of growth at 10 µM (SNB-19) was < 1% and the inhibition of growth at 10 µM (SNB-75) was < 1%. For the same molecule, the inhibition of growth at 10 µM (U-251) was 33.6%, the inhibition of growth at 10 µM (LOX IMVI) was 14.6% and the inhibition of growth at 10 µM (M14) was < 1%. The inhibition of growth at 10 µM (MDA-MB-435) was < 1%, the inhibition of growth at 10 µM (SK-MEL-2) was < 1% and the inhibition of growth at 10 µM (SK-MEL-5) was < 1%. For the same molecule, the inhibition of growth at 10 µM (UACC-257) was < 1%, the inhibition of growth at 10 µM (IGROV-1) was < 1% and the inhibition of growth at 10 µM (OVCAR-3) was < 1%. The inhibition of growth at 10 µM (OVCAR-4) was < 1%, the inhibition of growth at 10 µM (OVCAR-5) was < 1% and the inhibition of growth at 10 µM (OVCAR-8) was < 1%. The inhibition of growth at 10 µM (SK-OV-3) was < 1%, the inhibition of growth at 10 µM (786-0) was < 1% and the inhibition of growth at 10 µM (A498) was 26.3%. For the same molecule, the inhibition of growth at 10 µM (CAKI-1) was < 1%, the inhibition of growth at 10 µM (RXF 393) was < 1% and the inhibition of growth at 10 µM (TK-10) was < 1%. For the same molecule, the inhibition of growth at 10 µM (UO-31) was 28.7%, the inhibition of growth at 10 µM (PC-3) was < 1% and the inhibition of growth at 10 µM (DU-145) was < 1%. The inhibition of growth at 10 µM (MCF7) was 1%, the inhibition of growth at 10 µM (MDA-MB-231) was 14.2% and the inhibition of growth at 10 µM (Hs-578T) was < 1%. The inhibition of growth at 10 µM (BT-549) was < 1%.

`N#Cc1c(-c2ccc(Cl)cc2)nc(N/N=C/c2cccc([N+](=O)[O-])c2)nc1N1CCOCC1` was tested, and the inhibition of growth at 10 µM (HL-60) was 13.5%, the inhibition of growth at 10 µM (K562) was 33.6% and the inhibition of growth at 10 µM (MOLT-4) was 36.6%. For the same molecule, the inhibition of growth at 10 µM (SR) was 42.5%, the inhibition of growth at 10 µM (A549) was 27.2% and the inhibition of growth at 10 µM (EKVX) was 33.8%. For the same molecule, the inhibition of growth at 10 µM (HOP-62) was < 1%, the inhibition of growth at 10 µM (HOP-92) was 28.7% and the inhibition of growth at 10 µM (NCI-H226) was 28.7%. For the same molecule, the inhibition of growth at 10 µM (NCI-H23) was < 1%, the inhibition of growth at 10 µM (NCI-H322M) was 14.3% and the inhibition of growth at 10 µM (NCI-H522) was 24.1%. The inhibition of growth at 10 µM (COLO 205) was 14.6%, the inhibition of growth at 10 µM (HCC 2998) was < 1% and the inhibition of growth at 10 µM (HCT-116) was 20.1%. For the same molecule, the inhibition of growth at 10 µM (HCT-15) was 23%, the inhibition of growth at 10 µM (SF-268) was 12.3% and the inhibition of growth at 10 µM (SF-295) was < 1%. The inhibition of growth at 10 µM (SF-539) was 17.7%, the inhibition of growth at 10 µM (SNB-19) was 10% and the inhibition of growth at 10 µM (SNB-75) was 33.4%. It also gave an inhibition of growth at 10 µM (U-251) of 40.1%, an inhibition of growth at 10 µM (LOX IMVI) of 26% and an inhibition of growth at 10 µM (M14) of 16.4%. The inhibition of growth at 10 µM (MDA-MB-435) was 12.1%, the inhibition of growth at 10 µM (SK-MEL-2) was 10.4% and the inhibition of growth at 10 µM (SK-MEL-5) was 14.9%. The inhibition of growth at 10 µM (UACC-257) was < 1%, the inhibition of growth at 10 µM (IGROV-1) was 28.1% and the inhibition of growth at 10 µM (OVCAR-3) was 11.2%. For the same molecule, the inhibition of growth at 10 µM (OVCAR-4) was 22.3%, the inhibition of growth at 10 µM (OVCAR-5) was 10.2% and the inhibition of growth at 10 µM (OVCAR-8) was 12.5%. It also gave an inhibition of growth at 10 µM (SK-OV-3) of 11.1%, an inhibition of growth at 10 µM (786-0) of 13.2% and an inhibition of growth at 10 µM (A498) of 47.5%. For the same molecule, the inhibition of growth at 10 µM (CAKI-1) was 28.1%, the inhibition of growth at 10 µM (RXF 393) was 56.6% and the inhibition of growth at 10 µM (TK-10) was 25.6%. The inhibition of growth at 10 µM (UO-31) was 65.1%, the inhibition of growth at 10 µM (PC-3) was 35.8% and the inhibition of growth at 10 µM (DU-145) was 13.1%. The inhibition of growth at 10 µM (MCF7) was < 25.6%, the inhibition of growth at 10 µM (MDA-MB-231) was 17.6% and the inhibition of growth at 10 µM (Hs-578T) was < 1%. The inhibition of growth at 10 µM (BT-549) was 27.6%.
